From PubChem BioAssay
CYP2C9 act = activators of human CYP2C9 | activation factor at 5 µM | 96,000 tested, 1.4% active | AID 1024 | recombinant CYP2C9, luciferin-H conversion, luminescence; stronger effect = higher value; factor 1 = untreated enzyme, 0 = blocked;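 active means activation factor of 2 or more for CYP2C9 at a 5 µM dose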;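 further: 0 = sulfaphenazole-blocked wells and 1 = vehicle-only wells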
tolC growth inh = blocks growth of E. coli BW25113 tolC mutant. OD615. growth inhibition, % at 10 µM (by protocol). 65,000 tested, 2.2% active;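 active means growth inhibition at or above a cutoff equal to the mean over every tested compound plus 3 SD, cut at about 60% in these data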;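 further: growth measured after 20 h incubation at 37 °C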
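Test system: tolC-deleted E. coli BW25113 | Medium: LB with kanamycin 50 µg/mL | Compound dosing: Single concentration, 10 µM final per compound | Schedule: 37 °C, 20 h exposure | Measured by: OD at 615 nm | Evaluation: Percent growth inhibition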
CYP2C19 inh = blocks human cytochrome P450 2C19. P33261. CYP2C19 Supersomes, luciferin-H EGE luminescence, 30 min. inhibition, % at 5 µM. 96,000 tested, 21% active. AID 778;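 active means CYP2C19 inhibition above a set limit at 5 µM in the primary screen, cut at about 50% in these data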;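 further: plate controls were negative control wells for no effect and 2.5 mM tranylcypromine positive control for full effect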
Target sequence (P33261 whole entry, looked up): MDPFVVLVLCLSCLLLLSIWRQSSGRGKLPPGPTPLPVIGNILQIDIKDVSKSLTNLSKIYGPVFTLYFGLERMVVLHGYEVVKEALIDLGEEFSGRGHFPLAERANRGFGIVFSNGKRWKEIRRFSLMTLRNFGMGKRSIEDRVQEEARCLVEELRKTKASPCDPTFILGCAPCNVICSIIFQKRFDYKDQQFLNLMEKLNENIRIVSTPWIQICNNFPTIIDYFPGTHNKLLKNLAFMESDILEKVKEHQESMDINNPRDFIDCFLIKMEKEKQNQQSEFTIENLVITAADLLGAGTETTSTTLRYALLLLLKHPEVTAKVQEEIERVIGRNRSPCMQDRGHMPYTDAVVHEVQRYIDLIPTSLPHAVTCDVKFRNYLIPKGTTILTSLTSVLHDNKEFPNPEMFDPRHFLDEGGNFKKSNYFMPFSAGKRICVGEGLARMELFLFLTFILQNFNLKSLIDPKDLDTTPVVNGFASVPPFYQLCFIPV
CYP2C19 activ = activators of human cytochrome P450 2C19. 96,000 tested, under 10 active. P33261. AID 1025. activation factor at 5 µM. recombinant CYP2C19, luciferin-H EGE luminescence; stronger effect = higher value; 0 = fully inhibited enzyme, 1 = untreated enzyme;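 active means activation factor of at least 2 at 5 µM in the primary screen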;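 further: 0 = wells with 2.5 mM tranylcypromine and 1 = vehicle-only wells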
CYP2C9 inhib = human CYP2C9 inhibition; CYP2C9 Supersomes, luciferin-H conversion, luminescence; 96,000 tested, 20% active; inhibition, % at 5 µM; P11712; AID 777;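 active means blocking of liver enzyme CYP2C9 beyond about 50% at 5 µM, limit read from the data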
E coli WT exp = growth inhibitors of E. coli BW25113 wild type; AID 710; 98,000 tested, 0.15% active; growth inhibition, % at 100 µM; OD600 absorbance;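 active means growth inhibition above about 50% at one test dose, limit read from the data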;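 further: growth measured after 20 h incubation at 37 °C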
Numbers without * were called inactive; . = no result given. Hits are enriched below; roughly 29% of the tested compounds scored in any of these assays.

SMILES	CYP2C9 act	tolC growth inh	CYP2C19 inh	CYP2C19 activ	CYP2C9 inhib	E coli WT exp
COCCNC(=O)CN(CCc1ccccc1)S(=O)(=O)c1ccc(OC)cc1	1.1	.	60*	0.4	-12	5
O=C(CCSc1nnc(-c2ccncc2)o1)Nc1ccccc1Cl	0.4	.	87*	0.1	61*	7
Cc1ccc(-c2noc(C3CCCN(C(=O)C4CCCCC4)C3)n2)o1 (stereo not given)	0.4	4	53*	0.5	60*	6
Cc1cc(C)cc(N2CC34C=CC(O3)C(C(=O)OCC(=O)NCc3ccco3)C4C2=O)c1 (stereo not given)	1	-6	11	0.9	-1	-10
Cc1ccccc1OCC(=O)NCCC(=O)O	0.9	-10	-3	1	10	-8
O=C(CCNS(=O)(=O)c1ccc(Br)cc1)NCc1ccc2c(c1)OCO2	1.1	14	22	0.8	-6	2
CS(=O)(=O)N(CCc1ccccc1)CC(=O)NCc1ccncc1	0	.	100*	0	99*	-6
COc1ccc(Br)cc1S(=O)(=O)N1CC(C)OC(C)C1 (stereo not given)	.	7	.	.	.	.
OC(COc1ccc(C2C=CCC2)cc1)CN1CCCCC1 (stereo not given)	1.1	-3	-24	1.2	-12	-3
CC1CN(c2nc3c(c(=O)n(Cc4ccc(Cl)cc4)c(=O)n3C)n2C)CC(C)O1 (stereo not given)	0.9	16	13	0.9	14	-6
Cc1nnc(SCc2ccc(Cl)cc2Cl)[nH]c1=O	0.2	24	11	0.9	80*	4
Cc1c(=O)n(OCc2ccccc2)c2ccccc2[n+]1[O-]	0.9	-2	69*	0.3	13	-9
COc1ccccc1-c1cc(C(=O)NCCN2CCOCC2)no1	2.2*	-6	-1	1	-123	-7
COc1cccc(C(=O)NCc2cccnc2)c1	1.2	-10	21	0.8	-19	9
O=C(CCN1CCCCCC1)Nc1cccc(Cl)c1	1.1	-14	6	0.9	-9	6
Cc1cccc(C)c1NC(=O)C1CCCCN1C (stereo not given)	.	6	.	.	.	.
FC(F)(F)c1cc(-c2ccccc2)nc(NC2CCCC2)n1	0.4	.	42	0.6	56*	8
COc1nc(-c2ccncc2)nc2ccccc12	0.3	.	74*	0.3	72*	3
Cn1nc(C(F)(F)F)c2cc(NC(=O)OCc3ccc(C(C)(C)C)cc3)sc21	0.5	.	20	0.8	52*	-4
COC(=O)c1ccccc1NC(=O)CNC(=O)c1ccco1	0.7	-1	33	0.7	31	2
CC(=O)Nc1ccc(S(=O)(=O)NC2(C(F)(F)F)NC(=O)N(C3CCCCC3)C2=O)cc1 (stereo not given)	0.7	.	-9	1.1	30	3
Cc1ccccc1/C(N)=N/OC(=O)/C=C/c1ccccc1	1.2	.	4	1	-21	17
O=C(NC1CC2CCC(C1)N2C(=O)NCc1ccccc1)C1CC1 (stereo not given)	1.1	-19	-10	1.1	-15	2
O=C(Oc1ccc2ccccc2c1)c1ccco1	0.9	7	2	1	11	12
O=C(c1cc(-c2ccncc2)nc2ccccc12)N1CCN(c2ccc(N3CCOCC3)nn2)CC1	0.3	-12	38	0.6	68*	1
SMILES	CYP2C9 act	tolC growth inh	CYP2C19 inh	CYP2C19 activ	CYP2C9 inhib	E coli WT exp
Cc1ccc(C(=O)N2CCC(C(N)=O)CC2)cc1C	1.3	-2	-1	1	-34	7
Cn1c(=O)c2c(nc(NC3CCCCC3)n2CC(=O)C23CC4CC(CC(C4)C2)C3)n(C)c1=O	.	-9	.	.	.	-11
Cc1oc(-c2ccccc2Cl)cc1-c1nn2c(-c3ccco3)nnc2s1	1	-32	4	1	1	.
CCOC(=O)N1CCN(C(=O)c2cnn3c(C(F)F)cc(-c4ccc(C)cc4)nc23)CC1	0.9	11	29	0.7	12	-6
Cc1cc(NC(=O)c2cc(-c3ccncc3)nc3c(C)cccc23)no1	0	33	90*	0.1	97*	0
O=C(NC1CCCCC1)C(c1ccccc1)N(C(=O)c1cccs1)c1ccc2c(c1)OCO2 (stereo not given)	0.7	.	9	0.9	32	-10
NC(=O)NC1CCCc2c1[nH]c1ccc(Cl)cc21 (stereo not given)	0.1	9	52*	0.5	94*	18
O=C1CC(c2ccc(F)cc2)Cc2nc(N3CCN(c4ccccc4)CC3)ncc21 (stereo not given)	0.7	-21	6	0.9	26	-1
CCCCCCCCNC(=O)C(CCC(=O)OCc1ccccc1)NC(C)=O (stereo not given)	0.9	.	75*	0.3	7	-11
CCCN(CCC)C(=O)CC(c1ccc(F)cc1)c1ccco1 (stereo not given)	0.4	1	51*	0.5	55*	0
COc1ccc(C2C(C#N)=C(N)OC3=C2C(=O)CC(C)(C)C3)c(OC)c1OC (stereo not given)	0.3	-7	40	0.6	71*	2
COc1ccc(NC(=O)c2cccnc2N2CCCCC2)cc1	.	3	.	.	.	0
CCCC(=O)c1c(NC(C)C)cc(C)oc1=O	2.2*	-4	8	0.9	-122	-3
COc1ccc(-c2nc3oc4cc(OC)ccc4c(=O)c3c(=O)n2Cc2ccco2)cc1	0.8	95*	41	0.6	19	-14
O=C(c1ccccc1)c1ccc(OCC(O)CN2CCN(S(=O)(=O)N3CCCCC3)CC2)cc1 (stereo not given)	0	.	85*	0.1	98*	-17
O=C(CN1CCN(S(=O)(=O)c2ccc(F)cc2)CC1)Nc1cccc(C(F)(F)F)c1	1	5	41	0.6	4	-4
O=C(O)c1ccccc1S(=O)(=O)NCC(O)COc1ccc(Br)cc1 (stereo not given)	0.7	-3	12	0.9	26	3
CCC12CCCN3CCC4(C(=C(C(=O)OC)C1)Nc1ccccc14)C32 (stereo not given)	0.4	8	63*	0.4	58*	4
O=C(COC(=O)c1cc([N+](=O)[O-])ccc1NCc1ccccc1)NC1CCCc2ccccc21 (stereo not given)	0.3	.	20	0.8	69*	-10
CCCCSc1nc(C)[nH]c1[N+](=O)[O-]	1.2	.	14	0.9	-20	-14
CN(Cc1nc(-c2ccncc2)no1)S(=O)(=O)c1ccc(Br)cc1	0.1	8	89*	0.1	93*	-4
c1ccc(Nc2ncnc3sc4c(c23)CCC4)cc1	0.8	.	76*	0.2	23	-9
N#CC(C(=O)OC1CCCCC1)c1nc2ccccc2nc1N1CCOCC1 (stereo not given)	0.9	19	6	0.9	10	-5
